Assay outcomes from PubChem BioAssay.
Shown are actives, neighbours in structure and some others; about 3% of the full set was active somewhere.
M4 ag – human M4 muscarinic receptor agonists, primary screen, CHO-K1 cells, Fluo-8 calcium fluorescence. Muscarinic acetylcholine receptor M4 (Homo sapiens), P08173. CHO-K1 hM4/Gqi5; vehicle 0%, full acetylcholine response 100%. activation, % at 3 µM. actives 0.14% (n = 360,000). AID 624127, 2012;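 active = activation above the run mean over all test wells plus 3 SD, cut at about 32% in these data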;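 also: peak over basal fluorescence ratio per well then scaled between controls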
Target sequence (P08173 whole entry, looked up): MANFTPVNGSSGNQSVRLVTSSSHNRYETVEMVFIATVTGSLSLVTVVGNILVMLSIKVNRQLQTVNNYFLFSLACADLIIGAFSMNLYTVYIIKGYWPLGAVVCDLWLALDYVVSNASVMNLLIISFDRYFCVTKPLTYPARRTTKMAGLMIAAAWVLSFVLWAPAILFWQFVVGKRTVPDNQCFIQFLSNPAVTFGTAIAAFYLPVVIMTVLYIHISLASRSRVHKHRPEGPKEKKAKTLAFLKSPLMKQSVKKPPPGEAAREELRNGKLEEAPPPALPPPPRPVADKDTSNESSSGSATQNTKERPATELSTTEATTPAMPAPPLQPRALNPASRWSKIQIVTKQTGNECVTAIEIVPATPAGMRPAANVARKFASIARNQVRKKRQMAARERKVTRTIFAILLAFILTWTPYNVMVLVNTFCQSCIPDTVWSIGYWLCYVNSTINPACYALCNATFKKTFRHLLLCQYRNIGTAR
TAAR1 antagonist – human TAAR1 antagonists, primary screen, Fluo-8 calcium fluorescence, CHO RD-HGA16 cells. Trace amine-associated receptor 1 (Homo sapiens), Q96RJ0. antagonist. inhibition, % at 3 µM. actives 1.5% (n = 360,000);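 active = inhibition above a per-plate cutoff, the mean inhibition of test compounds on that plate plus 3 SD, cut at about 49% in these data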
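Test system: hTAAR1-expressing CHO RD-HGA16 cells, Gα16-coupled; Probe or stimulus: EC80 β-phenethylamine stimulus; Compound dosing: single nominal final test compound concentration of 3 µM; Timing: 140 s kinetic read after compound, 140 s after agonist; Signal: Fluo-8 calcium-sensitive fluorescence; Measure: % inhibition of agonist calcium response; Controls: DMSO and EC80 PEA controls.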
TAAR1 ag – human TAAR1 agonists, primary screen, Fluo-8 calcium fluorescence, CHO RD-HGA16 cells; Trace amine-associated receptor 1 (Homo sapiens), Q96RJ0; vehicle wells 0%, saturating PEA agonist 100%; activation, % at 3 µM; actives 0.99% (n = 360,000); AID 624467, 2012;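 active = activation above the mean activation of all test compounds in the run plus 3 SD, cut at about 38% in these data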
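Benchmarks: low control DMSO, high control PEA (EC100); System: CHO RD-HGA16 cells carrying human TAAR1 plus Gα16; Detection: Fluo-8 fluorescence, 5 s baseline then 140 s kinetic read; Schedule: 17-24 h plating, Fluo-8 75 min 37 °C, 30 min RT; Read-out basis: % activation from peak over basal fluorescence ratio, DMSO-to-PEA scaled.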
CHRM4 PAM – human M4 muscarinic receptor positive allosteric modulators, primary screen, CHO-K1 cells, Fluo-8 calcium fluorescence; Muscarinic acetylcholine receptor M4 (Homo sapiens), P08173; CHO-K1 hM4/Gqi5, ACh EC20; 0% = ACh EC20, 100% = maximal ACh; activation, % at 3 µM; actives 0.4% (n = 360,000); AID 624126, 2012;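 active = activation above its plate's cutoff, the mean activation of sample wells plus 3 SD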
M4 antag – human M4 muscarinic receptor antagonists, primary screen, CHO cells, Fluo-8 calcium fluorescence; AID 624125, 2012; actives 0.73% (n = 360,000); inhibition, % at 3 µM; CHO-hM4 cells, ACh EC80; Muscarinic acetylcholine receptor M4 (Homo sapiens), P08173;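 active = inhibition above its plate's cutoff, the mean inhibition of sample wells plus 3 SD, cut at about 27% in these data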
Of the large screens only hits and unclear results are named; the others gave an inactive call.

COc1cccc(C(=O)N2CCC[C@@H]2C(=O)N2CCC[C@H]2C(=O)NCc2ccccc2)c1	none (no result: M4 ag, CHRM4 PAM, M4 antag)
COc1ccc(NC(=O)CN(C)C(=O)CCNC(=O)Nc2ccccc2)cc1	none
Nc1ccc(-c2c3ccc(=O)cc-3oc3cc(O)ccc23)c(C(=O)O)c1	M4 ag 426 (no result: TAAR1 antagonist, TAAR1 ag)
COc1ccc2c(c1)CCc1c(C(=O)NCCc3ccc(OC)c(OC)c3)noc1-2	TAAR1 antagonist 49
CC(=O)Nc1cc(NC(C)=O)cc(C(=O)OC(C)C(=O)Nc2ccc(S(=O)(=O)N3CCCC3)cc2)c1 (configuration not stated)	none
N#C/C(=C/c1ccc(N2CCOCC2)o1)C(=O)Nc1ccccc1	M4 ag 53.7, TAAR1 ag 56.1
O=C(OCc1ccccc1)N1Cc2ccnnc2CC1c1ccccc1-c1ccc(C(F)(F)F)cc1 (configuration not stated)	none (no result: M4 ag, CHRM4 PAM, M4 antag)
C=CCNC(=O)c1c(O)c2cccc3c2n(c1=O)CCC3	CHRM4 PAM 15.7
O=C(NNC(=O)c1ccc(Oc2ccc(C3SCCS3)cc2)o1)c1ccc(Cl)cc1	M4 antag 27
O=C(Nc1cccc(-c2cnc3ccccc3n2)c1)c1ccccc1	none
Cc1nc(N)sc1C(=O)N/N=C/c1ccccc1[N+](=O)[O-]	CHRM4 PAM 22
Cc1cnc(NC(=O)c2cncc(Br)c2)s1	CHRM4 PAM 20.3
O=C(CN1C(=O)COc2ccccc21)NCCN1CCC(Cc2ccccc2)CC1	M4 antag 28
CC(C)NC(=O)/C(=C/c1cn(-c2ccccc2)nc1-c1cccc([N+](=O)[O-])c1)NC(=O)c1ccccc1	M4 antag 32
CC(C)(C)C(=O)Nc1ccc(S(=O)(=O)Nc2ccccn2)cc1	CHRM4 PAM 25
O=c1[nH][nH]c(-c2ccccc2)c1C=Nc1ccc(F)cc1F	CHRM4 PAM 21.3
Cc1cc(C)cc(N(CC(=O)NCc2ccc(F)cc2)C(=O)c2snc(C(N)=O)c2N)c1	TAAR1 ag 41
CN(C)Cc1csc(NC(=O)Nc2ccccc2Oc2ccccc2)n1	none
N#Cc1cccc(OCCCN2CCC(C(O)(c3ccccc3)c3ccccc3)CC2)c1	none
COc1ccc(Cn2cc(CN3CC(N4CCN(C)CC4)CS3(=O)=O)nn2)cc1 (configuration not stated)	none
COc1cc(/C=C2\SC(=S)N(Nc3ccccc3)C2=O)ccc1O	M4 ag 45, TAAR1 antagonist 57, TAAR1 ag 54, M4 antag 27
O=C1c2c(O)cccc2Cc2cccc(O)c21	TAAR1 antagonist 103.6
O=C1C2C3c4ccccc4C(c4ccccc43)[C@@H]2C(=O)N1c1cccnc1 (some centres not stated)	TAAR1 antagonist 49.5
COc1ccc(CN(C)C(=O)/C=C/[C@H]2O[C@@H](n3cc(C)c(=O)[nH]c3=O)C[C@@H]2O)cc1OC	none
Cc1scc2c1N(C(=O)CN1CCN(C)CC1)c1ccccc1NC2=O	M4 antag 98
CCN(CC)CC#CCC(O)(c1ccccc1)c1ccccc1	M4 antag 32.4
NC(N)=N/N=C/c1ccc(Cl)cc1Cl	none
CCCc1nc2n[nH]c(N)c2c2c1CCCC2	CHRM4 PAM 26
Cc1ccc(NC(=O)C2CCN(S(=O)(=O)c3cccs3)CC2)cc1	none
COc1ccc(C(=O)c2c(-c3ccc(OC)cc3)oc3ccc(-c4cc(OC)c(OC)c(OC)c4)cc23)cc1	none
Cc1cc(/C=N\NC(=O)COc2cccc3cccnc23)c(C)n1-c1ccc(Br)cc1	none
COc1ccc(C(NC(=O)C2CCN(Cc3ccc(Oc4ccccc4)cc3)CC2)c2ccccn2)cc1 (configuration not stated)	none
O=C(COc1ccc(Cl)cc1Cl)NCc1ccncc1	M4 antag 30.2
Cc1ccc(NS(=O)(=O)c2ccc(OCC(=O)NCc3ccco3)cc2)cc1	TAAR1 ag 40.3
COc1ccc(OC)c(CN(CC(C)C)S(=O)(=O)c2ccccc2Br)c1	none (no result: M4 ag, CHRM4 PAM, M4 antag)
CCCCS(=O)(=O)N1C2=NC(C(=O)OCC)=C(C(=O)OCC)C3N(Cc4ccc(C#N)cc4)c4ccccc4[C@]23C[C@H]1C(=O)OC (some centres not stated)	none (no result: M4 ag, CHRM4 PAM, M4 antag)
COc1ccc(CN(C)C[C@@H]2OCCCC[C@H](C)Oc3ccc(NC(=O)Nc4ccc(F)cc4)cc3C(=O)N([C@H](C)CO)C[C@H]2C)cc1	none
O=C(CC1C(=O)NCCN1Cc1ccc(F)cc1)NC1CCCCCCC1 (configuration not stated)	M4 antag 44.8
CCCCn1nnnc1C(c1ccccc1)N1CCN(c2ccc(C)cc2)CC1 (configuration not stated)	none
CN(Cc1ccccc1)C(=O)c1ccc(Cc2cn(C)c3ccccc23)nc1	none
CNS(=O)(=O)c1ccc(CNC[C@H]2O[C@@H](n3cc(C)c(=O)[nH]c3=O)C[C@@H]2O)cc1	none
O=C(c1ccc(C#CC2(O)CCCCC2)cc1)N1CCN(C(c2ccccc2)c2ccccc2)CC1	M4 antag 35.2
O=S(=O)(c1ccc(F)cc1)N1CCCc2nc(-c3ccc(Br)cc3)ccc21	none (no result: M4 ag, CHRM4 PAM, M4 antag)
CCOC(=O)CN1C(=O)[C@]2(OCCC=C[C@H]2C)c2cc(OC)ccc21	none (no result: M4 ag, CHRM4 PAM, M4 antag)
O=C(O)CCN1C(=O)C2CCCCC2C1=O (configuration not stated)	CHRM4 PAM 19
COc1ccc(N(CC(=O)NCCc2ccccc2)C(=O)c2csnn2)cc1	none
Cc1ccc(C)c(NS(=O)(=O)c2ccc(OCC(=O)NCc3ccco3)cc2)c1	none
Cc1ccc2c(c1)[C@@H]1CN(C)CC[C@@H]1N2S(=O)(=O)c1ccc([N+](=O)[O-])cc1	none
Cc1cc(C)cc(NC(=O)c2ccc(CSc3nnnn3C)cc2)c1	TAAR1 antagonist 66.1
O=C(CCl)N1c2ccccc2Oc2ccc3ccccc3c21	M4 ag 47.5, M4 antag 31.9
COc1cc(SC#N)ccc1N=Cc1c(C)[nH]n(-c2ccc(C)c(C)c2)c1=O	TAAR1 antagonist 87
CC(C)Cn1c([N+](=O)[O-])nc2c1c(=O)[nH]c(=O)n2C	none
Cc1cc(C)c(C)c(S(=O)(=O)N2CCC(C(=O)OCC(=O)N3c4ccccc4NC(=O)C3(C)C)CC2)c1C	TAAR1 antagonist 48.7
CC(=O)c1c(C)[nH]c(C(=O)OCC(=O)Nc2ccc(C)cc2[N+](=O)[O-])c1C	none
CCCC(=O)Nc1ccc(-c2csc(N/N=C\c3ccncc3)n2)cc1	TAAR1 antagonist 60.4
Cn1c(N)c(C(=O)COC(=O)C2Cc3ccccc3CN2S(C)(=O)=O)c(=O)n(C)c1=O (configuration not stated)	none
